# Assay results reported in ChEMBL document CHEMBL1667803, “Inhibitory effects of ethacrynic acid analogues lacking the α,β-unsaturated carbonyl unit and para-acylated phenols on human cancer cells” (2011).
# Activity calls are given as the source filed them. No cut-off for these calls is given here.
# System: not listed separately
# Assay: (§1) Inhibition of migration of human Hs578Ts(i)8 cells at 100 uM after 24 hrs
# Format: functional
# Outline: (§2)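 Wound-healing migration assay. Confluent monolayers were washed twice with PBS and scratched to leave a gap of about 1500 µm, then imaged. Fresh medium was added with or without compound, at concentrations set from the 24 h MTT assay. The wound was imaged again after 24 h. Migration was quantified against the earlier images as migratory velocity (µm/h).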
row,Compound,inhibition at 100 µM
1,CCC(=O)c1ccc(O)cc1C,86%
2,CCOC(=O)COc1ccc(C(=O)CC)c(C)c1,19%
3,CCC(=O)c1ccc(O)cc1 [PAROXYPROPIONE],28%
4,CCC(=O)c1ccc(O)c(C)c1C,17%

# Organism: Homo sapiens
# Assay: as §1
# Format: functional
# Outline: as §2
row,Compound,inhibition
1,CCCC(=O)c1ccc(OCC(=O)O)c(C)c1C,inactive
2,CCCC(=O)c1ccc(OCC(=O)OCC)c(C)c1C,inactive
3,C=C(CC)C(=O)c1ccc(OCC(=O)O)c(Cl)c1Cl [ETHACRYNIC ACID],inactive
4,CCOC(=O)COc1ccc(C(=O)CC)c(C)c1C,inactive
5,CCC(=O)c1ccc(OCC(=O)O)c(C)c1C,inactive

# System: LNCaP C4-2B
# Assay: […] human C4-2B cells assessed as reduction in cell viability after 24 hrs
# Format: functional
# Outline: (§3)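 MTT viability assay. Cells seeded at 1.5×10^4 per well in medium with 5% FBS and penicillin/streptomycin, then grown 24 h at 37 °C in 5% CO2. Treated 24 h at 1, 5, 10, 20, 40, 60, 80 and 100 μM. Half the medium was removed before adding MTT, and optical density was read. Three independent experiments were run per concentration. OD80/IC20 (20% inhibition) was read from the graphs.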
row,Compound,IC20
1,CCC(=O)c1ccc(O)cc1C,> 100 µM
2,CCCC(=O)c1ccc(OCC(=O)O)c(C)c1C,> 100 µM
3,CCOC(=O)COc1ccc(C(=O)CC)c(C)c1,> 100 µM
4,CCC(=O)c1ccc(O)cc1 [PAROXYPROPIONE],> 100 µM
5,CCCC(=O)c1ccc(OCC(=O)OCC)c(C)c1C,50 µM
6,C=C(CC)C(=O)c1ccc(OCC(=O)O)c(Cl)c1Cl [ETHACRYNIC ACID],10 µM
7,CCOC(=O)COc1ccc(C(=O)CC)c(C)c1C,> 100 µM
8,CCC(=O)c1ccc(O)c(C)c1C,> 100 µM
9,CCC(=O)c1ccc(OCC(=O)O)c(C)c1C,> 100 µM

# System: LNCaP C4-2B
# Assay: Inhibition of migration of human C4-2B cells at 100 uM after 24 hrs
# Format: functional
# Outline: as §2
Compound,inhibition at 100 µM,inhibition
CCC(=O)c1ccc(O)cc1C,65%,–
CCCC(=O)c1ccc(OCC(=O)O)c(C)c1C,–,inactive
CCOC(=O)COc1ccc(C(=O)CC)c(C)c1,23%,–
CCC(=O)c1ccc(O)cc1 [PAROXYPROPIONE],25%,–
CCCC(=O)c1ccc(OCC(=O)OCC)c(C)c1C,–,inactive
C=C(CC)C(=O)c1ccc(OCC(=O)O)c(Cl)c1Cl [ETHACRYNIC ACID],–,inactive
CCOC(=O)COc1ccc(C(=O)CC)c(C)c1C,–,inactive
CCC(=O)c1ccc(O)c(C)c1C,–,inactive
CCC(=O)c1ccc(OCC(=O)O)c(C)c1C,–,inactive

# System: not listed separately
# Assay: […] human Hs578Ts(i)8 cells assessed as reduction in cell viability after 24 hrs
# Format: functional
# Outline: as §3
row,Compound,IC20
1,CCC(=O)c1ccc(O)cc1C,> 100 µM
2,CCCC(=O)c1ccc(OCC(=O)O)c(C)c1C,> 100 µM
3,CCOC(=O)COc1ccc(C(=O)CC)c(C)c1,> 100 µM
4,CCC(=O)c1ccc(O)cc1 [PAROXYPROPIONE],> 100 µM
5,CCCC(=O)c1ccc(OCC(=O)OCC)c(C)c1C,> 100 µM
6,C=C(CC)C(=O)c1ccc(OCC(=O)O)c(Cl)c1Cl [ETHACRYNIC ACID],80 µM
7,CCOC(=O)COc1ccc(C(=O)CC)c(C)c1C,> 100 µM
8,CCC(=O)c1ccc(O)c(C)c1C,> 100 µM
9,CCC(=O)c1ccc(OCC(=O)O)c(C)c1C,> 100 µM
